Results reported in ChEMBL document CHEMBL4765226, “Identification of a Human Toll-Like Receptor (TLR) 8-Specific Agonist and a Functional Pan-TLR Inhibitor in 2-Aminoimidazoles” (J Med Chem, 2016).
Calls of active or inactive are those of the source.

Experiments:
[1] = target: T1, Toll-like receptor 8 (Homo sapiens) (UniProt Q9NR97); assay: Agonist activity at TLR8 in human polymorphonuclear leucocyte cells assessed as induction of NF-kappaB phosphorylation measured after 15 mins in presence of 10% FBS by Alexa fluor 647 dye based flow cytometry analysis; assay type: tissue-based; conditions: filed as agonist, in the assay text read “PE-Cy7 dye” for “Alexa fluor 647 dye”
T1 sequence (whole entry): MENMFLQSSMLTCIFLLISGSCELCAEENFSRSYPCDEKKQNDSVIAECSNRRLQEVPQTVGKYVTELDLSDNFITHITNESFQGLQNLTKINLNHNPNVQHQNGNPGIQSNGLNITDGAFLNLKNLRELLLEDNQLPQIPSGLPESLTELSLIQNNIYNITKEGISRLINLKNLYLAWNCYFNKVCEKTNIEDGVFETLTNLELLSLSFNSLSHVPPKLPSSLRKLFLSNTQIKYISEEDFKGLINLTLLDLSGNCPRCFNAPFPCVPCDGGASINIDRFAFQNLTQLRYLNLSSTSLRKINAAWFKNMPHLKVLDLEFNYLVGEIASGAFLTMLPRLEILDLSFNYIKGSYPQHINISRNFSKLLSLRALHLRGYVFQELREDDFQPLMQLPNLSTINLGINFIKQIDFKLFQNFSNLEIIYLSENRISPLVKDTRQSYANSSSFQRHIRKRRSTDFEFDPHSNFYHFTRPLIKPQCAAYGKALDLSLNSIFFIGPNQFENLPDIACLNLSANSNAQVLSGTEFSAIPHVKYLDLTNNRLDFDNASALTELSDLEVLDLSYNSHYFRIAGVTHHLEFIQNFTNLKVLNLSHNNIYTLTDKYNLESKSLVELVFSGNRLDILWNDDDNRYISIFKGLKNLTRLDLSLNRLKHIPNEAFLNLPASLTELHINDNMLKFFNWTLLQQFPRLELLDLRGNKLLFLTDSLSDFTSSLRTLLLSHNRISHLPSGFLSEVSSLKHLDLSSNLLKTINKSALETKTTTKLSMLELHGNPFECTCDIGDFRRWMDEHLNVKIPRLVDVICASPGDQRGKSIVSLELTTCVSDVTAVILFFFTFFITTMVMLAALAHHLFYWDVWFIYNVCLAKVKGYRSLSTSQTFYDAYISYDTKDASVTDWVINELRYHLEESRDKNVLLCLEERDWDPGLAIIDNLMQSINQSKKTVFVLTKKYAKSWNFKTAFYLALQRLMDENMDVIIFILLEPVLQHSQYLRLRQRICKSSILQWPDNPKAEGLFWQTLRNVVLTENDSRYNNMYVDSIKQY
How it was run: (§1)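 Whole human blood with anticoagulant was added to serial compound dilutions in RPMI with 10% FBS and held at 37 °C for 15 min. Samples were lysed and fixed three times, permeabilized in ice-cold methanol for 30 min, then stained on ice for 60 min with anti-NF-κB p65-PECy7, p38MAPK-PE and ERK1/2-AlexaFluor 647. Flow cytometry acquired 100,000 gated events; monocytes and polymorphonuclear cells were gated.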

[2] = target: T1, Toll-like receptor 8 (Homo sapiens); assay: Agonist activity at TLR8 in human monocytes assessed as induction of NF-kappaB phosphorylation measured after 15 mins in presence of 10% FBS by Alexa fluor 647 dye based flow cytometry analysis; assay type: cell-based; conditions: Monocyte, filed as agonist, in the assay text read “PE-Cy7 dye” for “Alexa fluor 647 dye”; how it was run: as §1
[3] = target: T1, Toll-like receptor 8 (Homo sapiens); assay: Agonist activity at TLR8 in human PBMC cells assessed as induction of IFNgamma production incubated for 16 hrs by immunoassay; assay type: cell-based; conditions: filed as agonist
How it was run: (§2)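 Fresh human PBMCs isolated from venous blood, plated at 10^5 cells in 100 µL per well and stimulated for 16 h with graded concentrations of compound. Supernatants were collected by centrifugation and assayed in duplicate with a multiplexed cytokine/chemokine magnetic bead array.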

[4] = target: T1, Toll-like receptor 8 (Homo sapiens); assay: Agonist activity at TLR8 in human PBMC cells assessed as induction of MIP-1beta production incubated for 16 hrs by immunoassay; assay type: cell-based; conditions: filed as agonist; how it was run: as §2
[5] = target: T1, Toll-like receptor 8 (Homo sapiens); assay: Agonist activity at TLR8 in human PBMC cells assessed as induction of MIP-1alpha production incubated for 16 hrs by immunoassay; assay type: cell-based; conditions: filed as agonist; how it was run: as §2
[6] = target: T1, Toll-like receptor 8 (Homo sapiens); assay: Agonist activity at TLR8 in human PBMC cells assessed as induction of TNFalpha production incubated for 16 hrs by immunoassay; assay type: cell-based; conditions: filed as agonist; how it was run: as §2
[7] = target: T1, Toll-like receptor 8 (Homo sapiens); assay: Agonist activity at TLR8 in human PBMC cells assessed as induction of IL-12p40 production incubated for 16 hrs by immunoassay; assay type: cell-based; conditions: filed as agonist; how it was run: as §2
[8] = target: T1, Toll-like receptor 8 (Homo sapiens); assay: Agonist activity at TLR8 in human PBMC cells assessed as induction of IL-1beta production incubated for 16 hrs by immunoassay; assay type: cell-based; conditions: filed as agonist; how it was run: as §2
[9] = target: T1, Toll-like receptor 8 (Homo sapiens); assay: Agonist activity at TLR8 in human PBMC cells assessed as induction of IL-6 production incubated for 16 hrs by immunoassay; assay type: cell-based; conditions: filed as agonist; how it was run: as §2
[10] = target: T1, Toll-like receptor 8 (Homo sapiens); assay: Agonist activity at TLR8 in human PBMC cells assessed as induction of MCP1 production incubated for 16 hrs by immunoassay; assay type: cell-based; conditions: filed as agonist; how it was run: as §2

Measured: Activity

CCCCCc1cc2c(CCCCCN)cccc2nc1N
active: [1] Dose-dependent effect | [2] Dose-dependent effect

CCCCCc1cc2ccccc2nc1N
active: [1] Dose-dependent effect | [2] Dose-dependent effect

CCCCCn1c(N)nc2c(C)cccc21
active: [3] | [4] | [1] Dose-dependent effect | [5] | [6] | [7] | [8] | [2] Dose-dependent effect | [9] | [10]
